Reference: ChEMBL document CHEMBL3351861, “New synthetic sulfone derivatives inhibit growth, adhesion and the leucine arylamidase APE2 gene expression of Candida albicans in vitro” (2015)
In brackets after ≈: the same amount, converted by molar mass.

Key:
[1] = system: Candida albicans; experiment: Antifungal activity against Candida albicans 90028 assessed as growth inhibition at 4 ug/ml by CLSI M27-A3 method; type: functional; conditions: read-out: GI
Outline: (§1)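 CLSI M27-A3 broth microdilution in RPMI, read after 48 h. Strains pre-grown 18 h in YEPD at 30°C. Final inoculum 0.5×10^2–2.5×10^3 cells/ml. Two-fold dilutions in RPMI came from a 1600 µg/ml stock in water with 9% DMSO; final DMSO was 0.09%. OD405 read, % inhibition = 100 − (CTW−SCW)/(GCW−SCW). Triplicate on three occasions, mean±SD.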

[2] = system: Candida albicans; experiment: Antifungal activity against Candida albicans CAI4 expressing delta-cph1 gene assessed as growth inhibition at 8 ug/ml by CLSI M27-A3 method; type: functional; conditions: read-out: GI; outline: as §1
[3] = system: Candida albicans; experiment: Antifungal activity against Candida albicans CAI4 expressing delta-cph1/delta-efg1 gene assessed as growth inhibition at 8 ug/ml by CLSI M27-A3 method; type: functional; conditions: read-out: GI; outline: as §1
[4] = system: Candida albicans; experiment: Antifungal activity against Candida albicans CAI4 expressing delta-cph1/delta-efg1 (EFG1) gene assessed as growth inhibition at by CLSI M27-A3 method; type: functional
[5] = system: Candida albicans; experiment: Inhibition of cell adhesion of compound pre-treated Candida albicans 90028 to human Caco2 cells assessed as cell adhesion level at 8 ug/ml pre-incubated for 18 hrs by colony counting method (reference value: 1.58 +/- 0.67%); type: functional, Caco-2; design: scale not given: the % may be the effect or the level left
[6] = system: Candida albicans; experiment: Antifungal activity against Candida albicans CAI4 expressing delta-cph1 gene assessed as growth inhibition at 1 ug/ml by CLSI M27-A3 method; type: functional; conditions: read-out: GI; outline: as §1
[7] = system: Candida albicans; experiment: Inhibition of cell adhesion of compound pre-treated Candida albicans CAI4 expressing delta-cph1/delta-efg1 (EFG1) gene to human Caco2 cells assessed as cell adhesion level at 8 ug/ml pre-incubated for 18 hrs by colony counting method (reference value: 1.24 +/- 1.06%); type: functional, Caco-2; design: scale not given: the % may be the effect or the level left
[8] = system: Candida albicans; experiment: Antifungal activity against Candida albicans CAI4 expressing delta-cph1 gene assessed as growth inhibition at 2 ug/ml by CLSI M27-A3 method; type: functional; conditions: read-out: GI; outline: as §1
[9] = system: Candida albicans; experiment: Antifungal activity against Candida albicans 90028 assessed as growth inhibition at 1 ug/ml by CLSI M27-A3 method; type: functional; conditions: read-out: GI; outline: as §1
[10] = system: Candida albicans; experiment: Antifungal activity against Candida albicans CAI4 expressing delta-cph1 (CPH1) gene assessed as growth inhibition at 0.5 ug/ml by CLSI M27-A3 method; type: functional; conditions: read-out: GI; outline: as §1
[11] = system: Candida albicans; experiment: Antifungal activity against Candida albicans CAI4 expressing delta-cph1 gene assessed as growth inhibition at 4 ug/ml by CLSI M27-A3 method; type: functional; conditions: read-out: GI; outline: as §1
[12] = system: Candida albicans; experiment: Antifungal activity against Candida albicans CAI4 expressing delta-cph1 (CPH1) gene assessed as growth inhibition at by CLSI M27-A3 method; type: functional
[13] = system: Candida albicans; experiment: Antifungal activity against Candida albicans CAI4 expressing delta-efg1 (EFG1) gene assessed as growth inhibition at 0.5 ug/ml by CLSI M27-A3 method; type: functional; conditions: read-out: GI; outline: as §1
[14] = system: Candida albicans; experiment: Antifungal activity against Candida albicans 90028 assessed as growth inhibition at by CLSI M27-A3 method; type: functional
[15] = system: Candida albicans; experiment: Inhibition of cell adhesion of compound pre-treated Candida albicans CAI4 expressing delta-cph1 gene to human Caco2 cells assessed as cell adhesion level at 8 ug/ml pre-incubated for 18 hrs by colony counting method (reference value: 1.6 +/- 0.65%); type: functional, Caco-2; design: scale not given: the % may be the effect or the level left
[16] = system: Candida albicans; experiment: Antifungal activity against Candida albicans CAI4 expressing delta-efg1 gene assessed as growth inhibition at 16 ug/ml by CLSI M27-A3 method; type: functional; conditions: read-out: GI
Outline: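 CLSI M27-A3 broth microdilution in RPMI. Final inoculum 0.5×10^2 to 2.5×10^3 cells/ml. Seven two-fold concentrations from 0.25 to 16 µg/ml, with DMSO held at 0.09% (v/v) in all wells. Compound-free growth controls and sterility controls are run for each strain. […] Triplicate on three occasions.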

[17] = system: Candida albicans; experiment: Antifungal activity against Candida albicans CAI4 expressing delta-cph1/delta-efg1 (EFG1) gene assessed as growth inhibition at 1 ug/ml by CLSI M27-A3 method; type: functional; conditions: read-out: GI; outline: as §1
[18] = system: Candida albicans; experiment: Inhibition of cell adhesion of compound pre-treated Candida albicans CAI4 expressing delta-cph1 (CPH1) gene to human Caco2 cells assessed as cell adhesion level at 16 ug/ml pre-incubated for 18 hrs by colony counting method (reference value: 5.37 +/- 12.4%); type: functional, Caco-2; design: scale not given: the % may be the effect or the level left
[19] = system: Candida albicans; experiment: Antifungal activity against Candida albicans CAI4 expressing delta-cph1/delta-efg1 (EFG1) gene assessed as growth inhibition at 0.25 ug/ml by CLSI M27-A3 method; type: functional; conditions: read-out: GI; outline: as §1
[20] = system: Candida albicans; experiment: Inhibition of cell adhesion of compound pre-treated Candida albicans CAI4 expressing delta-efg1 gene to human Caco2 cells assessed as cell adhesion level at 16 ug/ml pre-incubated for 18 hrs by colony counting method (reference value: 2.1 +/- 3.52%); type: functional, Caco-2; design: scale not given: the % may be the effect or the level left
[21] = system: Candida albicans; experiment: Antifungal activity against Candida albicans CAI4 expressing delta-cph1/delta-efg1 gene assessed as growth inhibition at 2 ug/ml by CLSI M27-A3 method; type: functional; conditions: read-out: GI; outline: as §1
[22] = system: Candida albicans; experiment: Inhibition of cell adhesion of compound pre-treated Candida albicans CAI4 expressing delta-cph1 gene to human Caco2 cells assessed as cell adhesion level at 4 ug/ml pre-incubated for 18 hrs by colony counting method (reference value: 1.6 +/- 0.65%); type: functional, Caco-2; design: scale not given: the % may be the effect or the level left
[23] = system: Candida albicans; experiment: Antifungal activity against Candida albicans CAI4 expressing delta-cph1/delta-efg1 (EFG1) gene assessed as growth inhibition at 8 ug/ml by CLSI M27-A3 method; type: functional; conditions: read-out: GI; outline: as §1
[24] = system: Candida albicans; experiment: Antifungal activity against Candida albicans CAI4 expressing delta-cph1 gene assessed as growth inhibition at 16 ug/ml by CLSI M27-A3 method; type: functional; conditions: read-out: GI; outline: as §1
[25] = system: Candida albicans; experiment: Antifungal activity against Candida albicans CAI4 expressing delta-cph1 gene assessed as growth inhibition at by CLSI M27-A3 method; type: functional
[26] = system: Candida albicans; experiment: Inhibition of cell adhesion of compound pre-treated Candida albicans CAI4 expressing delta-cph1 gene to human Caco2 cells assessed as cell adhesion level at 2 ug/ml pre-incubated for 18 hrs by colony counting method (reference value: 1.6 +/- 0.65%); type: functional, Caco-2; design: scale not given: the % may be the effect or the level left
[27] = system: Candida albicans; experiment: Inhibition of cell adhesion of compound pre-treated Candida albicans CAI4 expressing delta-cph1/delta-efg1 (EFG1) gene to human Caco2 cells assessed as cell adhesion level at 16 ug/ml pre-incubated for 18 hrs by colony counting method (reference value: 1.24 +/- 1.06%); type: functional, Caco-2; design: scale not given: the % may be the effect or the level left
[28] = system: Candida albicans; experiment: Antifungal activity against Candida albicans CAI4 expressing delta-cph1 (CPH1) gene assessed as growth inhibition at 8 ug/ml by CLSI M27-A3 method; type: functional; conditions: read-out: GI; outline: as §1
[29] = system: Candida albicans; experiment: Antifungal activity against Candida albicans CAI4 expressing delta-efg1 gene assessed as growth inhibition at 0.25 ug/ml by CLSI M27-A3 method; type: functional; conditions: read-out: GI; outline: as §1
[30] = system: Candida albicans; experiment: Inhibition of cell adhesion of compound pre-treated Candida albicans CAI4 expressing delta-efg1 gene to human Caco2 cells assessed as cell adhesion level at 4 ug/ml pre-incubated for 18 hrs by colony counting method (reference value: 2.1 +/- 3.52%); type: functional, Caco-2; design: scale not given: the % may be the effect or the level left
[31] = system: Candida albicans; experiment: Antifungal activity against Candida albicans CAI4 expressing delta-cph1/delta-efg1 gene assessed as growth inhibition at 4 ug/ml by CLSI M27-A3 method; type: functional; conditions: read-out: GI; outline: as §1

Row | SMILES | inhibition of growth at 4 µg/mL [1] [%] | inhibition of growth at 8 µg/mL [2] [%] | inhibition of growth at 8 µg/mL [3] [%] | MIC90 [4] [µg/mL] | Activity [5] [%] | inhibition of growth at 1 µg/mL [6] [%] | Activity [7] [%] | inhibition of growth at 2 µg/mL [8] [%] | inhibition of growth at 1 µg/mL [9] [%] | inhibition of growth at 0.5 µg/mL [10] [%] | inhibition of growth at 4 µg/mL [11] [%] | MIC90 [12] [µg/mL] | inhibition of growth at 0.5 µg/mL [13] [%] | MIC90 [14] [µg/mL] | Activity [15] [%] | inhibition of growth at 16 µg/mL [16] [%] | inhibition of growth at 1 µg/mL [17] [%] | Activity [18] [%] | inhibition of growth at 0.25 µg/mL [19] [%] | Activity [20] [%] | further results
1 | NNc1ccc(S(=O)(=O)C(Cl)(Br)Br)cc1[N+](=O)[O-] | 99.7 | 100 | 100 | 4 (≈ 9.45 µM) | 2.66 | 99.8 | 0.75 | 100 | 97.4 | 98.8 | 100 | 4 (≈ 9.45 µM) | 98.8 | 4 (≈ 9.45 µM) | 0.56 | 100 | 98.8 | 0.78 | 72 | 0.81 | inhibition of growth at 2 µg/mL [21]: 100%; Activity [22]: 0.22%; inhibition of growth at 8 µg/mL [23]: 99.4%; inhibition of growth at 16 µg/mL [24]: 100%; MIC90 [25]: 4 µg/mL (≈ 9.45 µM); Activity [26]: 0.51%; Activity [27]: 1.5%; inhibition of growth at 8 µg/mL [28]: 99.7%; inhibition of growth at 0.25 µg/mL [29]: 70.8%; Activity [30]: 0.69%; inhibition of growth at 4 µg/mL [31]: 100%
2 | O=[N+]([O-])c1cc(S(=O)(=O)C(Cl)(Cl)Br)ccc1Cl | 99.4 | 99.3 | 99.4 | 16 (≈ 41.7 µM) | 2.2 | 97.8 | 1.26 | 98.9 | 98.8 | 97.1 | 98.7 | 16 (≈ 41.7 µM) | 99 | 16 (≈ 41.7 µM) | 0.35 | 99.6 | 98.9 | 0.48 | 96.5 | 0.99 | inhibition of growth at 2 µg/mL [21]: 98.8%; Activity [22]: 0.55%; inhibition of growth at 8 µg/mL [23]: 99.8%; inhibition of growth at 16 µg/mL [24]: 99.6%; MIC90 [25]: 16 µg/mL (≈ 41.7 µM); Activity [26]: 0.43%; Activity [27]: 0.75%; inhibition of growth at 8 µg/mL [28]: 99.8%; inhibition of growth at 0.25 µg/mL [29]: 98.4%; Activity [30]: 1.14%; inhibition of growth at 4 µg/mL [31]: 99%
